In ChEMBL document CHEMBL3297741, “Cytotoxic cleistanthane and cassane diterpenoids from the entomogenous fungus Paraconiothyrium hawaiiense” (J Nat Prod, 2014) one finds IC50 and inhibition data, which are given here for 4 molecules.

Common to all, as to type: functional, cell-based
The subject of experiment [1] is HCT-116. In words: Cytotoxicity against human HCT116 cells after 48 hrs by […]. The conditions noted are these: HCT-116, 48 h. In a few lines:
(§1)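 MTS read-out. Cells were seeded at (2−5) × 10^3 per well, depending on growth rate, and attached overnight. Medium was then replaced with medium holding serial dilutions of compound from 100 mM DMSO stocks, with 0.1% DMSO vehicle and cisplatin control. Plates were incubated 48 h at 37 °C in humidified 5% CO2. MTS was added for 90 min at 37 °C in the dark, and absorbance read at 490 nm. Triplicate runs gave IC50.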

The subject of experiment [2] is A549. In words: Cytotoxicity against human A549 cells after 48 hrs by […]. The conditions noted are these: A549, 48 h. Put shortly:
as §1

Experiment [3] can be described thus: Cytotoxicity against human T24 cells after 48 hrs by […]. The conditions noted are these: T-24, 48 h. In a few lines: as §1
For experiment [4], the system named is HeLa. In words: Cytotoxicity against human HeLa cells after 48 hrs by […]. Put shortly:
as §1

Experiment [5] deals with MCF7. In words: Cytotoxicity against human MCF7 cells after 48 hrs by […]. The conditions noted are these: MCF7, 48 h. Put shortly: as §1
For experiment [6], the system named is A549. Nature of the experiment: Cytotoxicity against human A549 cells at 50 uM after 48 hrs by […]. Put shortly: (§2)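 Single concentration of 50 μM tested in the MTS proliferation assay. Cells were seeded at (2−5) × 10^3 per well and attached overnight. Compound was diluted in medium from 100 mM DMSO stock, alongside a 0.1% DMSO vehicle. Plates were incubated 48 h at 37 °C in humidified 5% CO2. MTS was added for 90 min at 37 °C, then absorbance read at 490 nm. Run in triplicate.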

Experiment [7] deals with T-24. In words: Cytotoxicity against human T24 cells at 50 uM after 48 hrs by […]. In a few lines:
as §2

For experiment [8], the system named is HeLa. In words: Cytotoxicity against human HeLa cells at 50 uM after 48 hrs by […]. In a few lines:
as §2

Experiment [9] concerns HCT-116. Nature of the experiment: Cytotoxicity against human HCT116 cells at 50 uM after 48 hrs by […]. Put shortly:
as §2

The subject of experiment [10] is MCF7. In words: Cytotoxicity against human MCF7 cells at 50 uM after 48 hrs by […] assay. Put shortly: as §2

SMILES strings stand for the structures. Active and inactive are the calls of the source. The calls are words filed in the database; no cut-off is given here.

In the case of `C=C[C@@H]1C(=C)CC[C@H]2[C@H]1CC(=O)[C@@]1(O)[C@@]3(C)C(=O)O[C@H]3CC[C@]21C`, the half-maximal inhibitory concentration (IC50) – broadly, the concentration at which inhibition is half-maximal – worked out at 6.23 µM in experiment [1]; 7.48 µM in experiment [2]; 4.26 µM in experiment [3]; 2.84 µM in [4]; 7.43 µM in [5].
As to `C=C[C@@H]1C(=C)CC[C@H]2[C@H]1C[C@H]1OC(=O)[C@@]3(C)[C@H](O)CC[C@@]2(C)[C@@]13O`, in [4], the half-inhibitory concentration (IC50) was found to be 50.3 µM.
With `C=C[C@@H]1C(=C)CC[C@H]2[C@H]1C[C@H]1OC(=O)[C@@]3(C)[C@H](OC(C)=O)CC[C@@]2(C)[C@@]13O`, the IC50 in experiment [1] was 37.3 µM; in experiment [2], 43.6 µM; in [3] it was 20.7 µM; in [4], 43.7 µM; in experiment [5], 23.4 µM.
As to `C=CC1=CC[C@H]2[C@@H](CC(=O)[C@@]3(O)[C@@]4(C)C(=O)O[C@H]4CC[C@]23C)[C@H]1C`, the inhibition entry in experiment [6], in experiment [7], in experiment [8], in experiment [9] and in experiment [10] was “inactive” each time.
